PMC4732916 (Journal of medicinal chemistry, 2016)
Like-named read-outs stand apart in the source and are kept apart here.

Columns and labels:
WM115 melanoma cells = test: Cellular assays, EC50 quoted in text without S100B level; type: cell-based, human; conditions: for S100B-dependent killing (high vs low S100B cells): S100B-knockdown cell lines, result in words; for EC50: Homo sapiens
Ca^2+-S100B = molecular target: T1, Ca^2+-S100B (Rattus norvegicus, UniProt P04631); test: HSQC NMR of Ca2+-loaded S100B with SBiX compounds; type: binding; conditions: result in words; for effect on NMR spectra of Ca^2+-S100B (chemical shift perturbations / broadening): compared with pentamidine and heptamidine
T1 sequence (P04631 1-92): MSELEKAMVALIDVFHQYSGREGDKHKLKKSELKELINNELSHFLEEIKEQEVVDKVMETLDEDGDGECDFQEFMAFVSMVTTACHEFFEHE
Outline: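 Samples: 15N-labelled rat S100B (purified >99%) at 0.1 mM subunit with 0.125 mM test compound, 10 mM CaCl2, 15 mM NaCl, 0.34 mM NaN3, 0.2% TPEN, 5% DMSO-d6, 10% D2O, 10 mM HEPES pH 7.2. 1H-15N HSQC spectra; 15N shifts indirectly referenced (ratio 0.10132905). Spectra were inspected visually for combined 1H+15N chemical shift perturbations to map the binding site.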

Ca^2+-loaded S100B = molecular target: T2, Ca^2+-loaded S100B (Rattus norvegicus, UniProt P04631); test: Fluorescence polarization competition assay; type: binding; conditions: Site 1 probe; result in words
T2 sequence (P04631 1-92): T1 sequence (P04631 1-92)
Outline: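 Competition of test compound with 10 nM TAMRA-labelled TRTK12 peptide (CapZ residues 265-276), bound to Site 1 of 1 μM rat S100B, all final concentrations. Compound titrated from the highest attainable concentration. Fluorescence polarization read at room temperature, ex 544 nm/em 590 nm.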

[1] = test system: WM115 melanoma cells transfected with shRNA^S100B (low S100B); test: SYBR Green cell proliferation; type: cell-based, human; conditions: read-out: Low S100B EC50 Mean ± S.D.
[2] = WM-115, read-out: EC50 in cellular assays

Row | Compound | EC50 (WM115 melanoma cells; [2]) | ability to compete with TAMRA-TRTK probe in FPCA (Ca^2+-loaded S100B) | binding to Ca^2+-S100B as measured using NMR (Ca^2+-S100B) | other results
1 | N=C(N)c1ccc(OCCCCCCCOc2ccc(C(=N)N)cc2)cc1 [4a, Heptamidine] |  |  |  | S100B-dependent killing (high vs low S100B cells) (WM115 melanoma cells): selectivity in killing melanoma cells with high S100B over those with low S100B was clearly observed
2 | N=C(N)c1ccc(OCCCCCOc2ccc(C(=N)N)cc2)cc1 [4b, pentamidine, reference compound] |  |  |  | EC50 (WM115 melanoma cells; WM-115, read-out: ^CellsEC50): 26 µM
3 | c1cc(C2=NCCN2)ccc1OCCCCCOc1ccc(C2=NCCN2)cc1 [5b, 1,5-bis(4-(4,5-dihydro-1H-imidazol-2-yl)phenoxy)pentane] |  |  |  | effect on NMR spectra of Ca^2+-S100B (chemical shift perturbations / broadening) (Ca^2+-S100B): significant broadening
4 | c1cc(C2=NCCN2)ccc1OCCCCCCOc1ccc(C2=NCCN2)cc1 [5c, 1,6-bis(4-(4,5-dihydro-1H-imidazol-2-yl)phenoxy)hexane] |  |  |  | effect on NMR spectra of Ca^2+-S100B (chemical shift perturbations / broadening) (Ca^2+-S100B): significant broadening
5 | c1cc(C2=NCCN2)ccc1OCCCCCCCCOc1ccc(C2=NCCN2)cc1 [5d, 1,8-bis (4-(4,5-dihydro-1H-imidazol-2-yl)phenoxy) octane] |  |  |  | effect on NMR spectra of Ca^2+-S100B (chemical shift perturbations / broadening) (Ca^2+-S100B): significant broadening
6 | c1cc(C2=NCCCN2)ccc1OCCCCCCCOc1ccc(C2=NCCCN2)cc1 [6a, 1,7-bis (4-(1,4,5,6-tetrahydropyrimidin-2-yl)phenoxy)heptane] | 200 to 600 µM |  |  | 
7 | c1cc(C2=NCCCN2)ccc1OCCCCCOc1ccc(C2=NCCCN2)cc1 [6b, 1,5-bis(4-(1,4,5,6-tetrahydropyrimidin-2-yl)phenoxy)pentane] | 200 to 600 µM |  |  | effect on NMR spectra of Ca^2+-S100B (chemical shift perturbations / broadening) (Ca^2+-S100B): significant broadening
8 | c1cc(C2=NCCCN2)ccc1OCCCCCCOc1ccc(C2=NCCCN2)cc1 [6c, 1,6-bis(4-(1,4,5,6-tetrahydropyrimidin-2-yl)phenoxy)hexane] | 25 to 45 µM |  |  | 
9 | c1cc(C2=NCCCN2)ccc1OCCCCCCCCOc1ccc(C2=NCCCN2)cc1 [6d, 1,8-bis(4-(1,4,5,6-tetrahydropyrimidin-2-yl)phenoxy)octane] | 25 to 45 µM |  |  | 
10 | c1cc(C2=NCCCCN2)ccc1OCCCCCCCOc1ccc(C2=NCCCCN2)cc1 [7a, 1,7-bis(4-(4,5,6,7-tetrahydro-1H-1,3-diazepin-2-yl)phenoxy)heptane] | 5 to 20 µM |  |  | 
11 | c1cc(C2=NCCCCN2)ccc1OCCCCCOc1ccc(C2=NCCCCN2)cc1 [7b, 1,5-bis (4-(4,5,6,7-tetrahydro-1H-1,3-diazepin-2-yl)phenoxy)pentane] | 5 to 20 µM |  |  | 
12 | c1cc(C2=NCCCCN2)ccc1OCCCCCCOc1ccc(C2=NCCCCN2)cc1 [7c, 1,6-bis(4-(4,5,6,7-tetrahydro-1H-1,3-diazepin-2-yl)phenoxy)hexane] | 250 to 300 µM |  |  | 
13 | c1cc(C2=NCCCCN2)ccc1OCCCCCCCCOc1ccc(C2=NCCCCN2)cc1 [7d, 1,8-bis (4-(4,5,6,7-tetrahydro-1H-1,3-diazepin-2-yl)phenoxy)octane] | 5 to 20 µM |  |  | 
14 | N=C(NCCCCCCCN)c1ccc(OCCCCCCCOc2ccc(C(=N)NCCCCCCCN)cc2)cc1 [9a, 4,4′-(heptane-1,7-diylbis(oxy))bis(N-(7-aminoheptyl)benzimidamide)] |  | found to compete | interacted | effect on NMR spectra of Ca^2+-S100B (chemical shift perturbations / broadening) (Ca^2+-S100B): significant broadening
15 | N=C(NCCCCCCCN)c1ccc(OCCCCCCCCOc2ccc(C(=N)NCCCCCCCN)cc2)cc1 [9b, 4,4′-(octane-1,8-diylbis (oxy))bis(N-(7-aminoheptyl)benzimidamide)] |  | found to compete | interacted | effect on NMR spectra of Ca^2+-S100B (chemical shift perturbations / broadening) (Ca^2+-S100B): significant broadening
16 | N=C(N)c1ccc(OCCCN(CCCOc2ccc(C(=N)N)cc2)Cc2ccccc2)cc1 [16a, 4,4′-(((benzylazanediyl)bis(propane-3,1-diyl))bis(oxy))dibenzimidamide] | 40 to 50 µM | neither was able to compete | bound weakly | 
17 | CCCN(CCCOc1ccc(C(=N)N)cc1)CCCOc1ccc(C(=N)N)cc1 [16b, 4,4′-(((propylazanediyl)bis(propane-3,1-diyl))bis(oxy))dibenzimidamide] | > 500 µM | neither was able to compete | bound weakly | 
18 | N=C(NCCCCCN)c1ccc(OCCCCCOc2ccc(C(=N)NCCCCCN)cc2)cc1 [compound 8, 4,4′-(pentane-1,5-diylbis(oxy))bis(N-(5-aminopentyl)benzimidamide)] | 35 to 40 µM | found to compete | interacted | 
19 | N=C(NC(=O)Nc1ccccc1)c1ccc(OCCCCCCCOc2ccc(C(=N)NC(=O)Nc3ccccc3)cc2)cc1 [compound 10, 4,4′-(heptane-1,7-diylbis(oxy))bis(N-(phenylcarbamoyl)benzimidamide)] | < 1 µM | neither was able to compete | ability to bind | 
20 | CNC(=O)NC(=N)c1ccc(OCCCCCCCOc2ccc(C(=N)NC(=O)NC)cc2)cc1 [compound 11, 4,4′-(heptane-1,7-diylbis (oxy))bis(N-(methylcarbamoyl)benzimidamide)] | 130 to 150 µM | neither was able to compete | ability to bind | 
21 | N=C(N)c1ccc(Oc2ccc(-c3cc4ccc(C(=N)N)cc4[nH]3)cc2)cc1 [compound 17, 2-(4-(4-carbamimidoylphenoxy)phenyl)-1H-indole-6-carboximidamide] |  | found to inhibit TAMRA-TRTK binding | found to bind | S100B-dependent killing (high vs low S100B cells) (WM115 melanoma cells): no S100B-dependent killing
22 | hexamidine [4c] |  |  |  | EC50 [1]: 234 ± 7.9 µM
